{
  "source": "ChEMBL document CHEMBL2169796",
  "about": "“Antiproliferative and antimigratory actions of synthetic long chain n-3 monounsaturated fatty acids in breast cancer cells that overexpress cyclooxygenase-2” (J Med Chem, 2012)",
  "key": {"MDA-MB-468 [1]": {"tested_on": "MDA-MB-468", "experiment": "Cytotoxicity against human MDA-MB-468 cells assessed as reduction in viable cells after 48 hrs by trypan blue exclusion assay", "assay_type": "functional", "how_it_was_run": "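COX-2-overexpressing MDA-MB-468 transfectants exposed to fatty acids at 20 and 50 μM for 48 h; viable cells counted by trypan blue exclusion, expressed as decrease from control.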"}, "MDA-MB-468 [2]": {"tested_on": "MDA-MB-468", "experiment": "Proapoptotic activity in human MDA-MB-468 cells assessed as activation of caspase-3 by luminometry", "assay_type": "functional, cell-based"}, "MDA-MB-468 [3]": {"tested_on": "MDA-MB-468", "experiment": "Antiproliferative activity against human MDA-MB-468 cells after 24 hrs by MTT assay", "assay_type": "functional, cell-based"}, "MDA-MB-468 [4]": {"tested_on": "MDA-MB-468", "experiment": "Antiproliferative activity against human MDA-MB-468 cells after 48 hrs by MTT assay", "assay_type": "functional, cell-based", "conditions": "MDA-MB-468, 48 h"}, "[5]": {"target": "T1, Prostaglandin G/H synthase 2 (Homo sapiens) (UniProt P35354)", "T1 sequence (whole entry)": "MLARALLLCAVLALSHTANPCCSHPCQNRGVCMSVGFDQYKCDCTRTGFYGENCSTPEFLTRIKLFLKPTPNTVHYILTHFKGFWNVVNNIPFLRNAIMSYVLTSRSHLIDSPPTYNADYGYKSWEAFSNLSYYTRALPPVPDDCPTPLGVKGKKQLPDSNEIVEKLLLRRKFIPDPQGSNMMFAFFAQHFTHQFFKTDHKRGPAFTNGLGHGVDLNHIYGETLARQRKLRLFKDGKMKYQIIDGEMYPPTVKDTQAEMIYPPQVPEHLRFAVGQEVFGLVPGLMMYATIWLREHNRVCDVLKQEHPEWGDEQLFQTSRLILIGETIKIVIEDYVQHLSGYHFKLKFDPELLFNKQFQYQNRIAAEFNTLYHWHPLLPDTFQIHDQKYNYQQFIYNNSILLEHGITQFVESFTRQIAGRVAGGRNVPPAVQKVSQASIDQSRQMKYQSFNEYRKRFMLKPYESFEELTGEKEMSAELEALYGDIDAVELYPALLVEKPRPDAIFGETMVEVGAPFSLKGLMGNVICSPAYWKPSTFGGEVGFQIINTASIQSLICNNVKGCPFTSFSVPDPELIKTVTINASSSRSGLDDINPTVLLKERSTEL", "experiment": "Inhibition of peroxidase activity of COX-2 overexpressed in human MDA-MB-468 cells at 50 uM by spectrophotometry; values are per cent of control"}, "MDA-MB-468 [6]": {"tested_on": "MDA-MB-468", "experiment": "Inhibition of cell invasion in human MDA-MB-468 cells overexpressing COX-2 at 20 uM after 20 hrs by matrigel droplet assay relative to untreated-control; values are per cent of control", "conditions": "MDA-MB-468, 20 h"}, "[7]": {"target": "T1, Prostaglandin G/H synthase 2 (Homo sapiens)", "experiment": "Inhibition of COX-2 overexpressed in human MDA-MB-468 cell lysate assessed as reduction in arachidonic acid-induced PGE2 formation at 50 uM by LC-MS-MS assay; values are per cent of control"}, "[8]": {"target": "T1, Prostaglandin G/H synthase 2 (Homo sapiens)", "experiment": "Inhibition of COX2 overexpressed in human MDA-MB-468 cells assessed as reduction in basal PGE2 level at 50 uM over 48 hrs by LC-MS-MS assay relative to control; values are per cent of control"}, "[9]": {"target": "T1, Prostaglandin G/H synthase 2 (Homo sapiens)", "experiment": "Inhibition of COX2 overexpressed in human MDA-MB-468 cells assessed as reduction in basal PGE2 level at 50 uM over 48 hrs by LC-MS-MS assay relative to control", "assay_type": "cell-based", "how_it_was_run": "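Intact COX-2-overexpressing MDA-MB-468 cells given fatty acid (50 μM) for 48 h without added substrate; basal PGE2 in medium measured by LC-MS-MS, as % of control.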"}, "MDA-MB-468 [10]": {"tested_on": "MDA-MB-468", "experiment": "Inhibition of cell invasion in human MDA-MB-468 cells overexpressing COX-2 at 20 uM after 20 hrs by matrigel droplet assay relative to untreated-control", "assay_type": "functional", "how_it_was_run": "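Cells (3.5 × 10^6/mL) mixed with Matrigel, 20 μL droplets set 5 min at 37 °C, then covered with endothelial growth medium-2 with 10% FBS containing fatty acid (10 or 20 μM) for 20 h at 37 °C, 5% CO2; cells migrating out of droplets counted by phase-contrast microscopy, vs DMSO control.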"}, "MDA-MB-468 [11]": {"tested_on": "MDA-MB-468", "experiment": "Inhibition of cell invasion in human MDA-MB-468 cells overexpressing COX-2 at 10 uM after 20 hrs by matrigel droplet assay relative to untreated-control; values are per cent of control", "conditions": "MDA-MB-468, 20 h"}, "[12]": {"target": "T1, Prostaglandin G/H synthase 2 (Homo sapiens)", "experiment": "Inhibition of COX2 overexpressed in human MDA-MB-468 cells assessed as reduction in arachidonic acid-induced PGE2 production at 50 uM over 48 hrs by LC-MS-MS assay relative to control; values are per cent of control"}, "[13]": {"target": "T1, Prostaglandin G/H synthase 2 (Homo sapiens)", "experiment": "Inhibition of COX-2 overexpressed in human MDA-MB-468 cell lysate assessed as reduction in arachidonic acid-induced PGE2 formation at 50 uM by LC-MS-MS assay", "assay_type": "cell-free", "how_it_was_run": "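Lysate of confluent COX-2-overexpressing MDA-MB-468 cells incubated with heme (10 μM), arachidonic acid (20 μM) and analogue (50 μM) in Tris-HCl 100 mM pH 8.0; quenched with ice-cold acetonitrile plus PGE2-d4, SPE cleanup, PGE2 quantified by negative-ion ESI LC-MS-MS.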"}},
  "note": "The source made the active and inactive calls. The rule behind the calls is not given here.",
  "data": [
    {"smiles": "CC/C=C\\CCCCCCCCCCCCCCCC(=O)O", "values": [
      {"measurement": "Activity", "setting": "MDA-MB-468 [1]", "result": "inactive"},
      {"measurement": "EC50", "setting": "MDA-MB-468 [2]", "result": 43, "unit": "µM"},
      {"measurement": "Activity", "setting": "MDA-MB-468 [3]", "result": "Dose-dependent effect"},
      {"measurement": "IC50", "setting": "MDA-MB-468 [4]", "result": 31, "unit": "µM"},
      {"measurement": "residual activity", "setting": "[5]", "result": 62, "unit": "%"},
      {"measurement": "level, % of control at 20 µM", "setting": "MDA-MB-468 [6]", "result": 75, "unit": "%"},
      {"measurement": "residual activity", "setting": "[7]", "result": 42, "unit": "%"},
      {"measurement": "residual activity", "setting": "[8]", "result": 46, "unit": "%"}
    ]},
    {"smiles": "CC/C=C\\CCCCCCCCCCCC(=O)O", "values": [
      {"measurement": "Activity", "setting": "MDA-MB-468 [1]", "result": 25, "unit": "%"},
      {"measurement": "inhibition", "setting": "[9]", "result": "inactive"},
      {"measurement": "inhibition", "setting": "MDA-MB-468 [10]", "result": "inactive"},
      {"measurement": "EC50", "setting": "MDA-MB-468 [2]", "result": "> 100", "unit": "µM"},
      {"measurement": "Activity", "setting": "MDA-MB-468 [3]", "result": "Dose-dependent effect"},
      {"measurement": "IC50", "setting": "MDA-MB-468 [4]", "result": "> 100", "unit": "µM"}
    ]},
    {"smiles": "CC/C=C\\CCCCCCCCCCCCCCCCCC(=O)O", "values": [
      {"measurement": "Activity", "setting": "MDA-MB-468 [1]", "result": "inactive"},
      {"measurement": "EC50", "setting": "MDA-MB-468 [2]", "result": 26, "unit": "µM"},
      {"measurement": "Activity", "setting": "MDA-MB-468 [3]", "result": "Dose-dependent effect"},
      {"measurement": "IC50", "setting": "MDA-MB-468 [4]", "result": 21, "unit": "µM"},
      {"measurement": "residual activity", "setting": "[5]", "result": 58, "unit": "%"},
      {"measurement": "level, % of control at 20 µM", "setting": "MDA-MB-468 [6]", "result": 48, "unit": "%"},
      {"measurement": "level, % of control at 10 µM", "setting": "MDA-MB-468 [11]", "result": 48, "unit": "%"},
      {"measurement": "residual activity", "setting": "[7]", "result": 42, "unit": "%"},
      {"measurement": "residual activity", "setting": "[8]", "result": 45, "unit": "%"},
      {"measurement": "residual activity", "setting": "[12]", "result": 40, "unit": "%"}
    ]},
    {"smiles": "CC/C=C\\CCCCCCCCCCCCCCCCC(=O)O", "values": [
      {"measurement": "Activity", "setting": "MDA-MB-468 [1]", "result": "inactive"},
      {"measurement": "EC50", "setting": "MDA-MB-468 [2]", "result": 12, "unit": "µM"},
      {"measurement": "Activity", "setting": "MDA-MB-468 [3]", "result": "Dose-dependent effect"},
      {"measurement": "IC50", "setting": "MDA-MB-468 [4]", "result": 9.3, "unit": "µM"},
      {"measurement": "residual activity", "setting": "[5]", "result": 54, "unit": "%"},
      {"measurement": "level, % of control at 20 µM", "setting": "MDA-MB-468 [6]", "result": 59, "unit": "%"},
      {"measurement": "residual activity", "setting": "[7]", "result": 42, "unit": "%"},
      {"measurement": "residual activity", "setting": "[8]", "result": 49, "unit": "%"},
      {"measurement": "residual activity", "setting": "[12]", "result": 40, "unit": "%"}
    ]},
    {"smiles": "CC/C=C\\CCCCCCCCCCCCCC(=O)O", "values": [
      {"measurement": "Activity", "setting": "MDA-MB-468 [1]", "result": "inactive"},
      {"measurement": "inhibition", "setting": "[9]", "result": "inactive"},
      {"measurement": "inhibition", "setting": "MDA-MB-468 [10]", "result": "inactive"},
      {"measurement": "EC50", "setting": "MDA-MB-468 [2]", "result": 54, "unit": "µM"},
      {"measurement": "Activity", "setting": "MDA-MB-468 [3]", "result": "Dose-dependent effect"},
      {"measurement": "IC50", "setting": "MDA-MB-468 [4]", "result": "> 100", "unit": "µM"}
    ]},
    {"smiles": "CC/C=C\\C/C=C\\C/C=C\\C/C=C\\C/C=C\\CCCC(=O)O", "note": "[ICOSAPENT]", "values": [
      {"measurement": "EC50", "setting": "MDA-MB-468 [2]", "result": "> 100", "unit": "µM"},
      {"measurement": "IC50", "setting": "MDA-MB-468 [4]", "result": "> 100", "unit": "µM"}
    ]},
    {"smiles": "CC/C=C\\CCCCCCCCCCCCCCC(=O)O", "values": [
      {"measurement": "Activity", "setting": "MDA-MB-468 [1]", "result": 20, "unit": "%"},
      {"measurement": "inhibition", "setting": "[13]", "result": "Active"},
      {"measurement": "inhibition", "setting": "[9]", "result": "inactive"},
      {"measurement": "inhibition", "setting": "MDA-MB-468 [10]", "result": "inactive"},
      {"measurement": "EC50", "setting": "MDA-MB-468 [2]", "result": 43, "unit": "µM"},
      {"measurement": "Activity", "setting": "MDA-MB-468 [3]", "result": "Dose-dependent effect"},
      {"measurement": "IC50", "setting": "MDA-MB-468 [4]", "result": 36, "unit": "µM"},
      {"measurement": "residual activity", "setting": "[5]", "result": 71, "unit": "%"}
    ]},
    {"smiles": "CCCCC/C=C\\C/C=C\\C/C=C\\C/C=C\\CCCC(=O)O", "note": "[ARACHIDONIC ACID]", "values": [
      {"measurement": "EC50", "setting": "MDA-MB-468 [2]", "result": "> 100", "unit": "µM"},
      {"measurement": "IC50", "setting": "MDA-MB-468 [4]", "result": "> 100", "unit": "µM"}
    ]},
    {"smiles": "CC/C=C\\CCCCCCCCCCCCC(=O)O", "values": [
      {"measurement": "Activity", "setting": "MDA-MB-468 [1]", "result": "inactive"},
      {"measurement": "inhibition", "setting": "[9]", "result": "inactive"},
      {"measurement": "inhibition", "setting": "MDA-MB-468 [10]", "result": "inactive"},
      {"measurement": "EC50", "setting": "MDA-MB-468 [2]", "result": 69, "unit": "µM"},
      {"measurement": "Activity", "setting": "MDA-MB-468 [3]", "result": "Dose-dependent effect"},
      {"measurement": "IC50", "setting": "MDA-MB-468 [4]", "result": "> 100", "unit": "µM"}
    ]}
  ]
}
